# Experimental data reported in paper PMC12800297 (Communications Chemistry, 2025).
# “Also recorded” adds a separate entry of the source.
# Experiments:
# A2AR-ΔCTD = A2AR-ΔCTD (Homo sapiens, UniProt P29274, N154A); assay: Competition fluorescence polarization; assay type: binding
# How it was run: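 Receptor was preincubated with metabolite for 10 min, then mixed with fluorescent NECA (10 nM final) for 10 min at room temperature with gentle shaking. Fluorescence polarization was read.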
# [1] = test system: A2AR (thermostabilized A2AR-BRIL); assay: MIDAS equilibrium dialysis with LC-MS metabolite screen; assay type: binding, human; conditions: p < 0.05, Supplementary Fig. 2a
# A2AR [2] = target: T1, A2AR (Homo sapiens, UniProt P29274, N154A); assay: GTP hydrolysis assay; assay type: biochemical; conditions: for Inhibition screen: metabolites at 100 μM, with adenosine, replicates, 100 µM
# [3] = test system: HEK293 cells stably expressing A2AR; assay: HTRF cAMP detection assay, inhibition of adenosine-induced cAMP production; assay type: cell-based, human; conditions: for inhibition of adenosine-induced cAMP production: concentration-dependent assay
# A2AR V84 to alanine = conditions: V84 mutated to alanine; cited from earlier work
# A2AR H278 to alanine = conditions: H278 mutated to alanine; cited from earlier work
# [4] = test system: HEK293 cells stably expressing A2AR; assay: HTRF cAMP detection assay, agonist activation; assay type: cell-based, human
# A2AR [5] = target: T1, A2AR; assay: GTP hydrolysis assay; assay type: biochemical; conditions: for agonist efficacy: GTP hydrolysis assay; for fold decrease/reduction in potency compared to adenosine: GTP hydrolysis assay EC50 values; for Activation screen: metabolites at 10 μM, replicates
# A2AR H75A = A2AR H75A (Homo sapiens, UniProt P29274, H75A/N154A); assay: GTP hydrolysis inhibition comparison, A2AR mutant; assay type: biochemical; conditions: 20 µM PGD2, Supplementary Fig. 10
# A2AR [6] = target: T1, A2AR; assay: Differential scanning fluorimetry; assay type: binding; conditions: dose-response DSF
# A2AR Q163E/H75A = A2AR Q163E/H75A (Homo sapiens, UniProt P29274, H75A/N154A/Q163E); assay: GTP hydrolysis inhibition comparison, A2AR mutant; assay type: biochemical; conditions: 20 µM PGD2, Supplementary Fig. 10
# A2AR K233A = A2AR K233A (Homo sapiens, UniProt P29274, K233A/N154A); assay: GTP hydrolysis inhibition comparison, A2AR mutant; assay type: biochemical; conditions: 20 µM PGD2, Supplementary Fig. 10
# A2AR K233A, sequence (P29274 8-316 N154A/K233A): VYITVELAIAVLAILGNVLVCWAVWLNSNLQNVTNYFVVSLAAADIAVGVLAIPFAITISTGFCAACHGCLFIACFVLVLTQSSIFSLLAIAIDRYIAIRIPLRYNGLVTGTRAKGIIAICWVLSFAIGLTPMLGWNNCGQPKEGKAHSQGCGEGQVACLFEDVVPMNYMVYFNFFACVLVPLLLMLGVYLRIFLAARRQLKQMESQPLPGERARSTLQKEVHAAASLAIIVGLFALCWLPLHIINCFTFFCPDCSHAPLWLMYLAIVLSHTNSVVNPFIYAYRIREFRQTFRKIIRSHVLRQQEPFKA
# A2AR-ΔCTD, sequence (P29274 8-316 N154A): as the sequence (P29274 8-316 N154A/K233A) above, with A226K counted along it
# T1 sequence (P29274 8-316 N154A): as the sequence (P29274 8-316 N154A/K233A) above, with A226K counted along it
# A2AR H75A, sequence (P29274 8-316 H75A/N154A): as the sequence (P29274 8-316 N154A/K233A) above, with H68A, A226K counted along it
# A2AR Q163E/H75A, sequence (P29274 8-316 H75A/N154A/Q163E): as the sequence (P29274 8-316 N154A/K233A) above, with H68A, Q156E, A226K counted along it
smiles,measurement,setting,value
CCCCC[C@H](O)/C=C/[C@H]1[C@H](O)CC(=O)[C@@H]1C/C=C\CCCC(=O)O [PGE2],effect on affinity of fluorescently labeled NECA to A2AR,A2AR-ΔCTD; 500 µM prostaglandin,"none of the three prostaglandins – PGI2, PGE2, and PGD2 were able to displace a fluorescently-labeled orthosteric ligand"
same,"MIDAS enrichment, statistical significance",[1],significantly enriched
same,Inhibition screen,A2AR [2],no effect
same,inhibition of adenosine-induced cAMP production,[3],no significant effect
CCNC(=O)[C@H]1O[C@@H](n2cnc3c(N)nc(NCCc4ccc(CCC(=O)O)cc4)nc32)[C@H](O)[C@@H]1O [CGS21680],reduction in binding,A2AR V84 to alanine,> 98%
same,reduction in binding,A2AR H278 to alanine,> 98%
Nc1ncnc2[nH]cnc12 [Adenine],"MIDAS enrichment, statistical significance",[1],significantly enriched
"Nc1ncnc2c1ncn2[C@H]1C[C@H](O)[C@@H](CO)O1 [DA, 2’-deoxyadenosine]",effect on affinity of fluorescently labeled NECA to A2AR,A2AR-ΔCTD; 100 µM SAH or DA,reduced the affinity of NECA
same,A2AR activation in HEK293 cells,"[4]; cell-based cAMP detection assay, Supplementary Fig. 12c",required millimolar concentrations for activation
same,"MIDAS enrichment, statistical significance",[1],did not meet the statistical significance threshold
same,EC50,A2AR [5],15 µM
same,agonist efficacy,A2AR [5],full agonists
same,fold decrease/reduction in potency compared to adenosine,A2AR [5],> 800 fold
same,Activation screen,A2AR [5],activated A2AR; also recorded: sub-maximal activation
CCCCC[C@H](O)/C=C/[C@@H]1[C@H]2C/C(=C/CCCC(=O)O)O[C@H]2C[C@H]1O [PGI2],effect on affinity of fluorescently labeled NECA to A2AR,A2AR-ΔCTD; 500 µM prostaglandin,"none of the three prostaglandins – PGI2, PGE2, and PGD2 were able to displace a fluorescently-labeled orthosteric ligand"
same,"MIDAS enrichment, statistical significance",[1],significantly enriched
same,Inhibition screen,A2AR [2],no effect
"Nc1ncnc2c1ncn2[C@@H]1O[C@H](CSCC[C@H](N)C(=O)O)[C@@H](O)[C@H]1O [SAH, S-adenosyl-L-homocysteine]",effect on affinity of fluorescently labeled NECA to A2AR,A2AR-ΔCTD; 100 µM SAH or DA,reduced the affinity of NECA
same,EC50,"[4]; Homo sapiens, HEK293",~5 µM
same,"MIDAS enrichment, statistical significance",[1],did not meet the statistical significance threshold
same,EC50,A2AR [5],5 µM
same,agonist efficacy,A2AR [5],full agonists
same,fold decrease/reduction in potency compared to adenosine,A2AR [5],> 250 fold
same,Activation screen,A2AR [5],activated A2AR; also recorded: sub-maximal activation
"CCCCC[C@H](O)/C=C/[C@H]1C(=O)C[C@H](O)[C@@H]1C/C=C\CCCC(=O)O [PGD2, prostaglandin D2]",change of PGD2-mediated inhibition by mutation,A2AR H75A,comparatively no effect
same,effect on melting temperature (Tm) of A2AR,A2AR [6],concentration-dependent increase in the melting temperature (Tm)
same,change of PGD2-mediated inhibition by mutation,A2AR Q163E/H75A,minor reduction of inhibition
same,effect on affinity of fluorescently labeled NECA to A2AR,A2AR-ΔCTD; 500 µM prostaglandin,"none of the three prostaglandins – PGI2, PGE2, and PGD2 were able to displace a fluorescently-labeled orthosteric ligand"
same,change of PGD2-mediated inhibition by mutation,A2AR K233A,no change
same,"MIDAS enrichment, statistical significance",[1],significantly enriched
same,inhibition of A2AR in competition activity assay,"A2AR [2]; 500 μM PGD2, saturating adenosine up to 100 µM",sustained inhibition; also recorded: near-complete inhibition
same,IC50,"A2AR [2]; IC50, dose-response assay, Supplementary Fig. 5a",180 µM
same,Inhibition screen,A2AR [2],completely inhibiting A2AR activity
same,fold increase in the IC50 in cell-based assay relative to protein-based assay,[3]; HTRF cAMP vs GTP hydrolysis,approximately 8 fold
same,inhibition of adenosine-induced cAMP production,[3],near-complete inhibition
"CN(C)c1ncnc2nc[nH]c12 [DMAP, dimethylaminopurine]","MIDAS enrichment, statistical significance",[1],significantly enriched
